# Screening data from PubChem BioAssay.
# Hits are enriched below; roughly 3% of the tested compounds scored in any of these assays.
# NRP1-CendR mod = NRP-1/CendR interaction modulation. O14786. inhibition, % at 25 µM. FAM-RPARPAR peptide binding to NRP-1, fluorescence polarization. actives 0.85% (n = 360,000);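 active = inhibition or corrected inhibition above about 18%, plus a signal ratio from 0.5 to 1.5, limit read from the data, passing the limit was not always enough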
# Target sequence (O14786 whole entry, looked up): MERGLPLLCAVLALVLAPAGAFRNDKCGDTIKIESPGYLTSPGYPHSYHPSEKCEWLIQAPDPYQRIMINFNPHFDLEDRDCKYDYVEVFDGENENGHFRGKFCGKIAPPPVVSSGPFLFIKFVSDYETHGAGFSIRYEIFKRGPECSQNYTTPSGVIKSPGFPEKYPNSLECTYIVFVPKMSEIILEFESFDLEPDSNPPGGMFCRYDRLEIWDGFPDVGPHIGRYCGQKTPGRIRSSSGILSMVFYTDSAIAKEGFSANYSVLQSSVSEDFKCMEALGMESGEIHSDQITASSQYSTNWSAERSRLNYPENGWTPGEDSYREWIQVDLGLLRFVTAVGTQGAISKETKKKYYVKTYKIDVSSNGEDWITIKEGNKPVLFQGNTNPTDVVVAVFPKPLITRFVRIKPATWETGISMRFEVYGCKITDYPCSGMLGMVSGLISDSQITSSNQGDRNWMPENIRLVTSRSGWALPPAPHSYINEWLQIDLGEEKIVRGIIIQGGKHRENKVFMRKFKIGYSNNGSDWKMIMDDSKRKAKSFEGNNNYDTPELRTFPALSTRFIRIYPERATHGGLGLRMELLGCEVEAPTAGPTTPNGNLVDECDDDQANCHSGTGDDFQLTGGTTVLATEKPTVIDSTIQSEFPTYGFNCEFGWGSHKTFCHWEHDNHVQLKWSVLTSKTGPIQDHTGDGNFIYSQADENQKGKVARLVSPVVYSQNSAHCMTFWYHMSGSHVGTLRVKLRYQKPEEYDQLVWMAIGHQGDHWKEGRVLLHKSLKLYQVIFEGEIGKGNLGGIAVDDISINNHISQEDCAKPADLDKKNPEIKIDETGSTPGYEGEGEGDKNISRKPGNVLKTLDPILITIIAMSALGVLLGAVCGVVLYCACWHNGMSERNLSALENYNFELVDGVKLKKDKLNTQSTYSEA
# PLC-beta3 inh = PLC-beta3 (human) inhibition, primary screen | actives 0.18% (n = 370,000) | Q01970 | Purified PLC-beta3, fluorogenic substrate, fluorescence | inhibition, % at 12.2 µM;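 also: 0% = median of compound wells on plate and 100% = full blocker control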
# DDE Tn6 FP inh = inhibitors of Tn6 peptide binding to human fibrin DD(E); P02675; Fibrin DD(E) TRITC-Tn6 fluorescence polarization displacement; inhibition, % at 8.3 µM; actives 0.21% (n = 370,000); AID 720509;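 active = inhibition above a per-campaign cutoff: mean of compounds within control limits plus 3 SD, cut at about 15% in these data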;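 also: 0% = median of all compound wells on the plate and 100% = blocking peptide control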
# Tn7 DDE FP = disrupts Tn7 cyclic peptide binding to fibrin D-Dimer-E complex | P02675 | FP displacement of FITC-Tn7 peptide from fibrin DD(E); 0% = median of compound wells per plate | inhibition, % at 8.3 µM | actives 0.13% (n = 370,000);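 active = inhibition above the mean of compounds falling within the control limits plus 3 SD of them, cut at about 14% in these data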;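 also: 0% = plate median of compound wells and 100% = 10 µM Aha-Tn7 peptide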
#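 Assay system: human fibrin DD(E) protein / Input: 2 µM fibrin DD(E) / Benchmarks: high control of 10 µM Aha-Tn7 peptide / Measured by: fluorescence polarization of the labelled Tn7 tracer / Medium: Tris buffer with calcium and detergent, pH 7.8 / Timing: 10 min compound pre-incubation, 3 h probe incubation at room temperature / Repeats: one replicate per compound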
# proKLK7 act = activators of human kallikrein-7 zymogen | activation, % at 7 µM | AID 652039 | purified proKLK7, EDANS-DABCYL substrate fluorescence; 100% is mature enzyme control, 0% vehicle | actives 0.9% (n = 370,000);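 active = activation above the mean of all tested compounds plus 3 SD, computed per campaign excluding outliers beyond control limits, cut at about 13% in these data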
# PLC-gamma1 inh = PLC-gamma1 (human) inhibition, primary screen. purified PLC-gamma1, fluorogenic substrate, fluorescence. P19174. actives 0.84% (n = 370,000). inhibition, % at 12.2 µM; in the data active = inhibition above about 9.5%
# PLCg1 ctr = PLC-gamma1 inhibition, counter-screen for PLC-beta3 hits; inhibition, % at 12.3 µM; shares compounds with PLC-gamma1 inh; actives 3.1% (n = 3,300); AID 743258; purified PLC-gamma1, fluorogenic substrate, fluorescence; in the data active = inhibition above about 9.5%
# PLCb3 confirm = confirmation of human PLC-beta3 inhibitors | actives 1% (n = 3,300) | inhibition, % at 12.3 µM | shares compounds with PLC-gamma1 inh | purified PLC-beta3, fluorogenic substrate fluorescence
# An asterisk follows results filed as active; i = inactive; . = no result given. Rule as the data show it, unless noted: active = inhibition above about 11%; inactive = the rest.
SMILES,NRP1-CendR mod,PLC-beta3 inh,DDE Tn6 FP inh,Tn7 DDE FP,proKLK7 act,PLC-gamma1 inh,PLCg1 ctr,PLCb3 confirm
CCOC(=O)CSc1nc2ccccc2c(=O)n1CC1CCC(C(=O)NCc2ccco2)CC1 (configuration not stated),3,4,-6,-8,0,10.0*,-2,-4
N/C(=N\OC(=O)CCCc1ccccc1)c1cccnc1,-5,12*,-2,-9,1,7,-8,-4
CC(=O)c1cc(-c2ccc(Cl)c(C(F)(F)F)c2)c(=O)n2c1CCC2,.,-20,-7,0,1,-18,.,.
NC(=O)c1ccc(NS(=O)(=O)c2ccc(Br)s2)cc1,-14,-2,-3,1,0,9.7*,-4,-3
CCOC(=O)Cc1nc(N2CCCN(C(C)=O)CC2)c2c(C)c(C(=O)OCC)sc2n1,.,-25,-2,-7,2,-20,.,.
CCN(C(=O)CSc1nc2c(cnn2-c2ccccc2)c(=O)[nH]1)C1CCS(=O)(=O)C1 (configuration not stated),-7,6,2,-6,0,9.7*,4,4
N/C(=N\OC(=O)c1ccccc1Cl)c1ccncc1,10,-2,4,-6,0,10*,-2,-3
Cc1cc(C)n(CC(=O)NNC(=O)C2CC(=O)N(Cc3ccccc3Cl)C2)n1 (configuration not stated),-3,0,-7,-1,0,12*,-4,1
CC(C)(C)OC(=O)[C@H](Cc1ccccc1)NC(=O)c1nc[nH]c1C(=O)N[C@@H](CCCCN)C(=O)OC(C)(C)C,13,3,6,-2,0,2,.,.
COc1ccc(N2CCN(C(=O)CNC(=O)Cc3ccc(Cl)cc3)CC2)cc1,0,-7,0,2,0,-3,.,.
NC(=O)CN1C(=O)C2C3CCC(C3)C2C1=O (configuration not stated),-3,-2,-2,-3,1,-1,.,.
COc1ccc(NC(=O)C(Sc2nnc(-c3ccncc3)n2-c2ccccc2C)c2ccccc2)cc1Cl (configuration not stated),-1,4,-6,-5,0,11*,2,-3
CCN(CC)C(=O)c1[nH]cnc1C(=O)N[C@@H](C)c1ccccc1,16,8,-6,-12,0,8,.,.
O=C(c1ccc(NC2=NC3CS(=O)(=O)CC3S2)cc1)N1CCN(Cc2ccccc2)CC1 (configuration not stated),0,-1,3,2,2,9.8*,-7,0
Cc1csc(NC(=O)c2ccc(COc3cccc(F)c3)o2)n1,.,-24,5,-7,-1,-8,.,.
CCOC(=O)C1CCN(C(=O)c2cc(C)n(C(C)(C)C)n2)CC1,3,-3,-4,2,0,11*,-2,0
COc1ccc(CNC(=O)C2(CC3CC(c4ccccc4)=NO3)CCN(C(=O)C3(C)CC3)CC2)cc1 (configuration not stated),11,7,2,-9,1,11*,-2,2
COc1c(OC(C)=O)ccc(/C=C/c2ccc3cccc(OC)c3n2)c1[N+](=O)[O-],0,3,6,-2,0,4,.,.
COc1ccc(CNC(=O)C2(CC3CC(c4ccccc4)=NO3)CCN(C(=O)C3CCCC3)CC2)cc1 (configuration not stated),-13,3,11,11,1,2,.,.
O=C1NC(=O)C(=Cc2ccccc2)N1,-27,11*,-6,0,0,8,0,4
C[C@@H]1CN([C@H](C)CO)C(=O)CCCn2nncc2CO[C@H]1CN(C)C(=O)Nc1cccc(Oc2ccccn2)c1,-9,1,-11,0,-1,9.7*,-2,1
CC1=C(C(=O)OCc2ccccc2)N2C(=O)[C@@H](NC(=O)COc3ccccc3)[C@H]2SC1,-10,-1,6,-5,0,-1,.,.
Cc1ccc(C(=O)NC2CCCC2)s1,11,0,-2,-2,0,10*,-3,-2
CN(C)CC(=O)N[C@@H]1C[C@@H]2O[C@@H](CO)CC[C@@H]2O[C@@H]1CCc1ccc(-c2ccc(F)cc2)cc1,.,0,5,3,0,-1,.,.
CCSc1nc2ccccc2n1CC(=O)OC,3,7,0,-10,0,13*,-2,4
SMILES,NRP1-CendR mod,PLC-beta3 inh,DDE Tn6 FP inh,Tn7 DDE FP,proKLK7 act,PLC-gamma1 inh,PLCg1 ctr,PLCb3 confirm
COc1ccc(CNC(=O)CCS(=O)(=O)c2cccc3nonc23)cc1,-23,0,-1,-4,0,-2,.,.
COc1ccc(N2CCN(C(=O)CNC(=O)Cc3ccccc3)CC2)cc1,-4,-12,-4,-4,0,10*,-5,-2
O=C(O)CC(NC(=O)C12CC3CC(CC(C3)C1)C2)c1cc([N+](=O)[O-])ccc1Cl (configuration not stated),-4,6,7,-6,0,13*,-5,-4
COc1ccc2cc(CCNC(=O)c3cccc([N+](=O)[O-])c3)c(=O)[nH]c2c1,7,-1,2,1,-1,0,.,.
O=C(Nc1ccccc1)n1ccc2ccc(-c3ccc4cc[nH]c4c3)cc21,.,-166,0,6,-3,-125,.,.
CC(=O)c1c(C)[nH]c(C(=O)Nc2cccc(C#N)c2)c1C,4,-3,0,-8,0,9.8*,-16,-15
O=C(Cc1ccc([N+](=O)[O-])cc1)Oc1ccccc1,-8,2,-7,2,0,9.7*,-7,-4
NC(=O)CC(NC(=O)Cc1cccc2ccccc12)c1ccc(NC2CCC2)c([N+](=O)[O-])c1 (configuration not stated),-43,5,-2,9,-1,10*,-6,0
C[C@H](CO)N1C[C@H](C)[C@@H](CN(C)C(=O)Nc2cccc(Oc3ccccn3)c2)OCc2cnnn2CCCC1=O,-11,0,3,-9,0,0,.,.
CCCC12CN3CC(C)(CN(C1)C3c1ccc([N+](=O)[O-])o1)C2=O (configuration not stated),11,-1,-2,-3,0,5,.,.
O=C(c1ccc(NC2=NC3CS(=O)(=O)CC3S2)cc1)N1CCN(c2ccccc2F)CC1 (configuration not stated),2,1,-3,-4,0,1,.,.
COc1cccc(CNC(=O)[C@H]2CCCN2C(=O)[C@H]2CCCN2)c1,.,-1,0,5,0,1,.,.
